Series [1] deals with T1, Coagulation factor X (Homo sapiens, UniProt P00742). Kind of series: Inhibitory concentration against coagulation factor Xa.
For series [2], the target named is T1, Coagulation factor X. The experiment in a line: Inhibition of Coagulation factor X.
The nature of series [3]: Oral bioavailability in rat. Particulars: in vivo. In kind it is ADME, organism-based. The essentials: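 Sprague–Dawley rats given 6 mg/kg orally, with oral bioavailability calculated.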
Series [4] deals with T1, Coagulation factor X. The experiment in a line: Concentration required to double the lag time of maximum thrombin generation in human plasma-based thrombin generation assay. The class given is functional, cell-free. The gist of the method:
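Human plasma treated with reptilase, mixed with inhibitor serially diluted from DMSO stock, then chromogenic substrate H-b-Ala-Gly-Arg-p-nitroanilide and CaCl2. Thrombin generation started with 640 pmol/L recombinant tissue factor. Absorbance at 405 nm followed at 37 °C for 22 min. Reported as 2XTG, the inhibitor concentration that doubles the time to maximum thrombin generation.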

In the next series the target is Serine protease 1 (Homo sapiens, UniProt P07477). Kind of series: Inhibitory concentration against trypsin was determined.
The next series deals with Kallikrein-1 (Homo sapiens, UniProt P06870). The experiment in a line: Inhibitory activity against kallikrein was determined.
Series [5] concerns the target Plasminogen (Homo sapiens) (UniProt P00747). The experiment in a line: Inhibitory activity against plasmin was determined.
Series [6] deals with Vitamin K-dependent protein C (Homo sapiens, UniProt P04070). The experiment in a line: Inhibitory activity against activated protein C was determined.
Series [7] has as its target Tissue-type plasminogen activator (Homo sapiens, UniProt P00750). Kind of series: Inhibitory activity against tissue type plasminogen activator was determined.

By IC50 is commonly meant the concentration that inhibits the measured activity by half. A high value points to a need for much substance. For orientation: Ki means a measure of affinity in units of concentration, obtained from inhibition or displacement. A high value points to lower affinity. Broadly, the bioavailability is the share of a dose that reaches the circulation, judged against a reference dose that is usually intravenous. Low values mean poor availability, high ones good availability.

T1 sequence (P00742 41-179 limits assumed): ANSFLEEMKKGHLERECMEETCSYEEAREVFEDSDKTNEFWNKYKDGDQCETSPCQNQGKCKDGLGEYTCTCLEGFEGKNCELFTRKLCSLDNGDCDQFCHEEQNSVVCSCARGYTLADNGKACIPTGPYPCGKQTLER
T1 sequence (P00742 235-488 limits assumed): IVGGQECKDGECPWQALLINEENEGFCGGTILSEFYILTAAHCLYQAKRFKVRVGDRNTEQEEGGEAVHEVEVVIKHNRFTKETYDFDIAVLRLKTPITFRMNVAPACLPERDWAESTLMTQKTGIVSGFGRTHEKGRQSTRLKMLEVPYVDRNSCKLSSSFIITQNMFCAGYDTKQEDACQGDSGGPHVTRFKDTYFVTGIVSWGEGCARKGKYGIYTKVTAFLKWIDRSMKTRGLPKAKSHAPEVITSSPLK
Serine protease 1, sequence (P07477 whole entry): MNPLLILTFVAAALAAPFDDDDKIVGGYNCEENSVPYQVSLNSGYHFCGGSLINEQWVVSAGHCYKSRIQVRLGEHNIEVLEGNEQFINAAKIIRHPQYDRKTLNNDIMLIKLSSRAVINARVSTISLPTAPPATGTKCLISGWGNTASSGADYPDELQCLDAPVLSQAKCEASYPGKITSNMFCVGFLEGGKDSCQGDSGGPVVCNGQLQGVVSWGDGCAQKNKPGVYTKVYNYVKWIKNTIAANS
Plasminogen (Homo sapiens), sequence (P00747 whole entry, looked up): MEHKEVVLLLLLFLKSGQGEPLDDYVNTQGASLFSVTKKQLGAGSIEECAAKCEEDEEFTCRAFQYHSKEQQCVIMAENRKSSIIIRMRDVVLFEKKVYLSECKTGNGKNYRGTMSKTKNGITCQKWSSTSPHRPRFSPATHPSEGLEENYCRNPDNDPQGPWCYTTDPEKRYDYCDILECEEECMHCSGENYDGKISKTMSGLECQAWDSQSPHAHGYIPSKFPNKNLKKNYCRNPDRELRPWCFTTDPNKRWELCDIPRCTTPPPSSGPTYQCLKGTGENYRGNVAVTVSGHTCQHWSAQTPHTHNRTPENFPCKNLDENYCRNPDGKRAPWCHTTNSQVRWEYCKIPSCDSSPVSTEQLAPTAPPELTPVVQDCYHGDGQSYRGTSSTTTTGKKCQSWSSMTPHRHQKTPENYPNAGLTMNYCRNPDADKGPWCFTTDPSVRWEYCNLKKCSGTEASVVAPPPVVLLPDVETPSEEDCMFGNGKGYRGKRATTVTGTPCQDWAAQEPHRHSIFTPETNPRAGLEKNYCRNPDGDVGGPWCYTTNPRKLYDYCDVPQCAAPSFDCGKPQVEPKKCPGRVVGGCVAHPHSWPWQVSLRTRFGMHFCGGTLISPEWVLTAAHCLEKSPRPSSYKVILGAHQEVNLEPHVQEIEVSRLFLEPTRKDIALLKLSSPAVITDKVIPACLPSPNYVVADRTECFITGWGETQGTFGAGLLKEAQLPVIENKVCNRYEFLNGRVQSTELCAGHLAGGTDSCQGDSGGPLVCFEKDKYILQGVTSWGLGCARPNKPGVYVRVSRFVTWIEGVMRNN
Tissue-type plasminogen activator, sequence (P00750 whole entry): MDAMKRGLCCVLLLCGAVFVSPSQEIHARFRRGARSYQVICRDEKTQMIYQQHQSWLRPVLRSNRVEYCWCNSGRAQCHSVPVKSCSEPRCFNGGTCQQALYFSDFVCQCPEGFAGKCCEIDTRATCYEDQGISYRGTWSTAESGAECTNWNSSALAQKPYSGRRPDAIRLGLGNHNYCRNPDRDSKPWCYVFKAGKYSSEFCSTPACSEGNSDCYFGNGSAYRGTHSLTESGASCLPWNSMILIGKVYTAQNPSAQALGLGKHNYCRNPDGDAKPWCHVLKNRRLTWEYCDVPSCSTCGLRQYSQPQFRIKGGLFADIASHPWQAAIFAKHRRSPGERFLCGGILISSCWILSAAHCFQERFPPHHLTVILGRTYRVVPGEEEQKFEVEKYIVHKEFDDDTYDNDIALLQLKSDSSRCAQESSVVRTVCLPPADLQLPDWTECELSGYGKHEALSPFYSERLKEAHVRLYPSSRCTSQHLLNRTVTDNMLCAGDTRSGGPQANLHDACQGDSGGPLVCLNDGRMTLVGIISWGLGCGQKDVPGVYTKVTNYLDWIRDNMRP
Kallikrein-1, sequence (P06870 whole entry): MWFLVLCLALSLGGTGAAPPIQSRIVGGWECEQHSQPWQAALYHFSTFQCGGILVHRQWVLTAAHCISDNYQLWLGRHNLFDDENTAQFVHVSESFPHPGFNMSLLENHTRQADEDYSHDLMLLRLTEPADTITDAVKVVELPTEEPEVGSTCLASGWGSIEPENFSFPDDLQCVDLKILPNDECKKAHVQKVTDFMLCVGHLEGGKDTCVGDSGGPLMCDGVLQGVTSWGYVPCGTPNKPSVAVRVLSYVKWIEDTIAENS
Vitamin K-dependent protein C, sequence (P04070 43-197 limits assumed): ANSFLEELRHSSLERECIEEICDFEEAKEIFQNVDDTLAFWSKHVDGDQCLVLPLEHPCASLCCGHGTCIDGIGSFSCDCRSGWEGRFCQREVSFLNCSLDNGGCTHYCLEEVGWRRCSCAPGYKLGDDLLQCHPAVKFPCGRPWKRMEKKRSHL
Vitamin K-dependent protein C, sequence (P04070 212-461 limits assumed): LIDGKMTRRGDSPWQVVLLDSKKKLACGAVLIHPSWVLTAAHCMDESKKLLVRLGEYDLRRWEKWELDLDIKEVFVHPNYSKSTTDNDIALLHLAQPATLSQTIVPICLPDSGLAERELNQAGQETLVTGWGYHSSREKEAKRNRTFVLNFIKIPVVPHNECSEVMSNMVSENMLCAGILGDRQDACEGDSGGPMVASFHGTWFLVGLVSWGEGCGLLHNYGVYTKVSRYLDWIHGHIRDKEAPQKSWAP

`NC(N)=NCc1ccccc1-c1ccc(C(=O)Nc2ccc(Cl)cc2C(=O)Nc2ccc(Cl)cn2)cc1` gave an IC50 on Coagulation factor X [1] of 1.2 nM. The compound further had a Ki on Coagulation factor X [2] of 0.3 nM. The bioavailability in [3] was less than 1%.
On to `Nc1ccc(NC(=O)c2ccc(-c3ccccc3S(N)(=O)=O)cc2)c(C(=O)Nc2ccc(Cl)cn2)c1`, for which the Activity at Coagulation factor X [4] stood at 3 µM. On Coagulation factor X [1], this compound had a half-maximal inhibitory concentration (IC50) of 6.7 nM.
As to `NS(=O)(=O)c1ccccc1-c1ccc(C(=O)Nc2ccncc2C(=O)Nc2ccc(Cl)cn2)cc1`, the Activity on Coagulation factor X [4] is 2.2 µM. The compound also gave a 50% inhibitory concentration (IC50) on Coagulation factor X [1] of 18 nM.
For `CC(=N)NCc1cccc(-c2ccc(C(=O)Nc3ccc(Cl)cc3C(=O)Nc3ccc(Cl)cn3)cc2)c1`, the Activity at Coagulation factor X [4] was greater than 5 µM. At Coagulation factor X [1], this compound came in with an IC50 of 4.4 nM. This compound yielded an inhibitory constant (Ki) on Coagulation factor X [2] of 1.8 nM.
For `N=C(N)c1cccc(-c2ccc(C(=O)Nc3ccc(Cl)cc3C(=O)Nc3ccc(Cl)cn3)cc2)c1`, the Activity at Coagulation factor X [4] was greater than 5 µM. The same compound displayed an IC50 against Coagulation factor X [1] of 1.6 nM. In addition, at Coagulation factor X [2], the Ki is 0.7 nM. In series [3], this compound yielded a bioavailability of less than 1%.
As for `CC(=O)Nc1ccc(NC(=O)c2ccc(-c3ccccc3S(N)(=O)=O)cc2)c(C(=O)Nc2ccc(Br)cn2)c1`, the IC50 against Coagulation factor X [1] is 370 nM.
As for `O=C(Nc1ccc(Cl)cc1C(=O)Nc1ccc(Cl)cn1)c1ccc(-c2ccccc2N2CCC(C(=O)O)CC2)cc1`, the Activity at Coagulation factor X [4] was greater than 5 µM. For the same compound, the half-maximal inhibitory concentration (IC50) at Coagulation factor X [1] came to 0.4 nM. This compound yielded a Ki at Coagulation factor X [2] of 0.012 nM.
At Coagulation factor X [1], `O=C(Nc1ccc(Cl)cc1C(=O)Nc1ccc(Cl)cn1)c1ccc(-c2cccc(N3CCNCC3)c2)cc1` yielded a concentration for half-maximal inhibition (IC50) of 39 nM.
Regarding `O=C(Nc1ccc(Cl)cc1C(=O)Nc1ccc(Cl)cn1)c1ccc(-c2cccc(N3CCCCC3)c2)cc1`, it took 16 nM to reach half-maximal inhibition against Coagulation factor X [1] (IC50).
As to `O=C(Nc1ccc(Cl)cc1C(=O)Nc1ccc(Cl)cn1)c1ccc(-c2ccccc2N2CCCNCC2)cc1`, on Coagulation factor X [4], the Activity is greater than 5 µM. For the same compound, the half-inhibitory concentration (IC50) against Coagulation factor X [1] turned out to be 5.6 nM. This compound gave a Ki on Coagulation factor X [2] of 1.8 nM.
The compound `Nc1ccc(C(=O)Nc2ccc(Br)cn2)c(NC(=O)c2ccc(-c3ccccc3S(N)(=O)=O)cc2)c1` came in with an Activity at Coagulation factor X [4] greater than 5 µM. In addition, half-maximal inhibition against Coagulation factor X [1] (IC50) required 6.2 nM.
On Coagulation factor X [1], `CN1CCN(c2ccc(NC(=O)c3ccc(-c4ccccc4S(N)(=O)=O)cc3)c(C(=O)Nc3ccc(Br)cn3)c2)CC1` came in with an IC50 of 1550 nM.
On Coagulation factor X [4], `CC(=N)NCc1ccccc1-c1ccc(C(=O)Nc2ccc(Cl)cc2C(=O)Nc2ccc(Cl)cn2)cc1` had an Activity greater than 5 µM.
As for `CN(C)c1ccccc1-c1ccc(C(=O)Nc2ccc(Cl)cc2C(=O)Nc2ccc(Cl)cn2)cc1`, the Activity on Coagulation factor X [4] was greater than 5 µM. The compound further had an IC50 at Coagulation factor X [1] of 0.9 nM. In addition, on Coagulation factor X [2], the Ki came to 0.1 nM. Also, the bioavailability in [3] is 100%.
At Coagulation factor X [1], `N=C(N)c1ccc(-c2ccc(C(=O)Nc3ccc(Cl)cc3C(=O)Nc3ccc(Cl)cn3)cc2)cc1` gave a 50% inhibitory concentration (IC50) of 66 nM.
On Coagulation factor X [4], `CN(C)C(=N)c1ccccc1-c1ccc(C(=O)Nc2ccc(Cl)cc2C(=O)Nc2ccc(Cl)cn2)cc1` yielded an Activity of 1.4 µM. The compound also had an IC50 at Coagulation factor X [1] of 0.2 nM. The compound also displayed an inhibitory constant (Ki) at Coagulation factor X [2] of 0.1 nM.
Compound `NS(=O)(=O)c1ccccc1-c1ccc(C(=O)NCCC(=O)Nc2ccc(Br)cn2)cc1` yielded an IC50 on Coagulation factor X [1] of 12 nM.
Turning to `CC(N)=NCc1ccccc1-c1ccc(C(=O)Nc2ccc(Cl)cc2C(=O)Nc2ccc(Cl)cn2)cc1`, on Coagulation factor X [1], the IC50 was found to be 0.7 nM. Further, at Coagulation factor X [2], the inhibition constant (Ki) was 0.1 nM. The compound also came in with a bioavailability in series [3] of less than 1%.
Regarding `NS(=O)(=O)c1ccccc1-c1ccc(C(=O)Nc2ccccc2C(=O)Nc2ccc(Cl)cn2)cc1`, the Activity on Coagulation factor X [4] is greater than 5 µM. Moreover, 6.7 nM corresponded to half-maximal inhibition against Coagulation factor X [1] (IC50).
On to `CN(C)C(=N)c1cccc(-c2ccc(C(=O)Nc3ccc(Cl)cc3C(=O)Nc3ccc(Cl)cn3)cc2)c1`, for which, at Coagulation factor X [4], the Activity was greater than 5 µM. This compound also had an IC50 at Coagulation factor X [1] of 2 nM. Besides, the Ki on Coagulation factor X [2] was 1 nM.
In turn, `Nc1ccc(NC(=O)c2ccc(-c3ccccc3S(N)(=O)=O)cc2)c(C(=O)Nc2ccc(Br)cn2)c1` returned an Activity on Coagulation factor X [4] of 2.8 µM. For the same compound, the IC50 on Coagulation factor X [1] came out at 4.6 nM.
On to `CNc1cccc(-c2ccc(C(=O)Nc3ccc(Cl)cc3C(=O)Nc3ccc(Cl)cn3)cc2)c1`, for which, at Coagulation factor X [1], the IC50 was 2.3 nM.
The same measure, in the same setting: the figure for `Nc1cccc(-c2ccc(C(=O)Nc3ccc(Cl)cc3C(=O)Nc3ccc(Cl)cn3)cc2)c1` is 1.9 nM.
Still for that read-out and setting: next, `O=C(Nc1ccc(Cl)cc1C(=O)Nc1ccc(Cl)cn1)c1ccc(-c2cccc(N3CCCNCC3)c2)cc1`: 32 nM; `CN(C)C(=N)c1ccc(-c2ccc(C(=O)Nc3ccc(Cl)cc3C(=O)Nc3ccc(Cl)cn3)cc2)cc1`: 60 nM; `O=C(Nc1ccc(Cl)cc1C(=O)Nc1ccc(Cl)cn1)c1ccc(-c2cccc(N3CCCC3)c2)cc1`: 5.3 nM.
Same read-out and setting: the figure for `O=C(Nc1ccc(Cl)cc1C(=O)Nc1ccc(Cl)cn1)c1ccc(-c2cccc(N3CCC(O)CC3)c2)cc1` is 7 nM.
In the case of `N=C(N)NCc1ccccc1-c1ccc(C(=O)Nc2ccc(Cl)cc2C(=O)Nc2ccc(Cl)cn2)cc1`, the Activity at Coagulation factor X [4] is greater than 5 µM.
`NS(=O)(=O)c1ccccc1-c1ccc(C(=O)Nc2cccnc2C(=O)Nc2ccc(Cl)cn2)cc1` displayed an Activity on Coagulation factor X [4] greater than 5 µM. The half-maximal inhibitory concentration (IC50) at Coagulation factor X [1] amounted to 26 nM.
Consider `CNc1ccccc1-c1ccc(C(=O)Nc2ccc(Cl)cc2C(=O)Nc2ccc(Cl)cn2)cc1`, for which it took 4.1 nM to reach half-maximal inhibition at Coagulation factor X [1] (IC50).
Same read-out and setting: next, `O=C(Nc1ccc(Cl)cc1C(=O)Nc1ccc(Cl)cn1)c1ccc(-c2ccccc2N2CCOCC2)cc1`: 4.1 nM.
Consider `CN1CCN(c2ccccc2-c2ccc(C(=O)Nc3ccc(Cl)cc3C(=O)Nc3ccc(Cl)cn3)cc2)CC1`, for which the Activity on Coagulation factor X [4] was greater than 5 µM. For the same compound, the half-inhibitory concentration (IC50) against Coagulation factor X [1] is 3.5 nM. The affinity at Coagulation factor X [2] corresponds to a Ki of 0.9 nM.
Consider `NS(=O)(=O)c1ccccc1-c1ccc(C(=O)Nc2cnccc2C(=O)Nc2ccc(Cl)cn2)cc1`, for which, at Coagulation factor X [4], the Activity came out at 4.9 µM. Also, it took 23 nM to reach half-maximal inhibition against Coagulation factor X [1] (IC50).
Turning to `CN1CCCN(c2ccccc2-c2ccc(C(=O)Nc3ccc(Cl)cc3C(=O)Nc3ccc(Cl)cn3)cc2)CC1`, the Activity on Coagulation factor X [4] is greater than 5 µM. The half-inhibitory concentration (IC50) at Coagulation factor X [1] stood at 3.1 nM. Besides, the affinity at Coagulation factor X [2], expressed as Ki, was 0.8 nM.
In the case of `O=C(Nc1ccc(Cl)cc1C(=O)Nc1ccc(Cl)cn1)c1ccc(-c2ccccc2N2CCCCC2)cc1`, at Coagulation factor X [1], inhibition was half-maximal at 2.8 nM (IC50).
With `O=C(Nc1ccc(Cl)cc1C(=O)Nc1ccc(Cl)cn1)c1ccc(-c2ccccc2N2CCNCC2)cc1`, on Coagulation factor X [4], the Activity was greater than 5 µM. Further, it took 4.1 nM to reach half-maximal inhibition at Coagulation factor X [1] (IC50). This compound had an inhibition constant (Ki) at Coagulation factor X [2] of 1 nM.
For the compound `NS(=O)(=O)c1ccccc1-c1ccc(C(=O)Nc2ncccc2C(=O)Nc2ccc(Cl)cn2)cc1`, on Coagulation factor X [4], the Activity is greater than 5 µM. This compound came in with an IC50 at Coagulation factor X [1] of 48 nM.
For the compound `Nc1ccccc1-c1ccc(C(=O)Nc2ccc(Cl)cc2C(=O)Nc2ccc(Cl)cn2)cc1`, on Coagulation factor X [4], the Activity is greater than 5 µM. The Ki on Coagulation factor X [2] amounted to 0.2 nM.
As to `O=C(Nc1ccc(Cl)cc1C(=O)Nc1ccc(Cl)cn1)c1ccc(-c2cccc(N3CCOCC3)c2)cc1`, on Coagulation factor X [1], the IC50 turned out to be 74 nM.
Same read-out and setting: next, `NS(=O)(=O)c1ccccc1-c1ccc(C(=O)Nc2ccc(-n3ccnc3)cc2C(=O)Nc2ccc(Br)cn2)cc1`: 128 nM.
Same read-out and setting: the figure for `CN1CCN(c2cccc(-c3ccc(C(=O)Nc4ccc(Cl)cc4C(=O)Nc4ccc(Cl)cn4)cc3)c2)CC1` is 23 nM; for `CN(C)c1cccc(-c2ccc(C(=O)Nc3ccc(Cl)cc3C(=O)Nc3ccc(Cl)cn3)cc2)c1` it is 3.5 nM; for `NCc1ccccc1-c1ccc(C(=O)Nc2ccccc2C(=O)Nc2ccc(Cl)cn2)cc1` it is 67 nM.
On the same count and under the same terms, the figure for `O=C(Nc1ccc(Cl)cc1C(=O)Nc1ccc(Cl)cn1)c1ccc(-c2cccc(N3CCC(C(=O)O)CC3)c2)cc1` is 1.8 nM; for `O=C(Nc1ccc(Cl)cc1C(=O)Nc1ccc(Cl)cn1)c1ccc(-c2ccccc2N2CCCC2)cc1` it is 2.8 nM.
Regarding `NS(=O)(=O)c1ccccc1-c1ccc(C(=O)Nc2ccccc2C(=O)Nc2ccc(Br)cn2)cc1`, the Activity at Coagulation factor X [4] was greater than 5 µM. The concentration for half-maximal inhibition (IC50) is greater than 10000 nM at Serine protease 1; 2100 nM at Kallikrein-1; greater than 10000 nM in series [5]; greater than 10000 nM in series [6]; greater than 10000 nM in series [7]; 3.4 nM against Coagulation factor X [1].
Turning to `CN1CCCN(c2cccc(-c3ccc(C(=O)Nc4ccc(Cl)cc4C(=O)Nc4ccc(Cl)cn4)cc3)c2)CC1`, on Coagulation factor X [1], it took 22 nM to reach half-maximal inhibition (IC50).
Turning to `O=C(Nc1ccc(Cl)cc1C(=O)Nc1ccc(Cl)cn1)c1ccc(-c2ccccc2N2CCC(O)CC2)cc1`, the Activity on Coagulation factor X [4] was greater than 5 µM. At Coagulation factor X [1], this compound showed a half-inhibitory concentration (IC50) of 1 nM. The affinity on Coagulation factor X [2] corresponds to a Ki of 0.2 nM. The compound further yielded a bioavailability in [3] of 32%.
At Coagulation factor X [4], `N=C(N)NCc1cccc(-c2ccc(C(=O)Nc3ccc(Cl)cc3C(=O)Nc3ccc(Cl)cn3)cc2)c1` showed an Activity greater than 5 µM. Further, it took 9.5 nM to reach half-maximal inhibition against Coagulation factor X [1] (IC50). In addition, the bioavailability in series [3] was less than 1%.

These data come from ChEMBL document CHEMBL1147577, “Design, synthesis, and SAR of anthranilamide-based factor Xa inhibitors incorporating substituted biphenyl P4 motifs” (Bioorg Med Chem Lett, 2004).
